Assay results taken from ChEMBL document CHEMBL1132816, “Arylacetamides as peripherally restricted kappa opioid receptor agonists” (Bioorg Med Chem Lett, 2000).

Experiments:
Assay type in all cases: functional
Rattus norvegicus [1] = test: The compound was evaluated in vivo for their ability to inhibit formalin induced flinching in rats by subcutaneous administration
In short: (§1)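 Rat formalin-induced flinching with subcutaneous dosing, starting at 10 or 30 mg/kg. Read-out is % inhibition of flinching at the dose given, or an A50 in mg/kg from titration.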

Rattus norvegicus [2] = test: The compound was evaluated in vivo for sedation in rats by subcutaneous administration using Rotarod assay; conditions: sc
In short: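 Sedation, taken as a centrally mediated side effect, scored by rotarod performance in rats after subcutaneous dosing. Read-out is the ED50 in mg/kg.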

Rattus norvegicus [3] = test: The compound was evaluated in vivo for its ability to inhibit formalin induced flinching in rats by intrapaw administration
In short: (§2)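 Rat formalin-induced flinching with intrapaw dosing. Read-out is % inhibition of flinching at the stated dose. Agents reaching ≥80% antagonism at 300 µg were titrated to an A50 in µg.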

Rattus norvegicus [4] = test: The compound was evaluated in vivo for antagonism of formalin induced flinching in rats at 300 (microg) by intrapaw administration; in short: as §2
Rattus norvegicus [5] = test: The compound was evaluated in vivo for antagonism of formalin induced flinching in rats at 1000 (microg) by intrapaw administration; in short: as §2
Rattus norvegicus [6] = test: The compound was evaluated in vivo for antagonism of formalin induced financing in rats at 30 […] by subcutaneous administration; in short: as §1
Rattus norvegicus [7] = test: The compound was evaluated in vivo for antagonism of formalin induced […] in rats at 10 […] by subcutaneous administration; in short: as §1
Rattus norvegicus [8] = test: The compound was evaluated in vivo for percent decrease of sedation in rats at 3 mg/kg by subcutaneous administration using Rotarod assay

SMILES: CN(C(=O)Cc1cccc(C(F)(F)F)c1)[C@H](CN1CCCC1)c1ccccc1
- A50 (Rattus norvegicus [1]): 0.02 mg/kg
- ED50 (Rattus norvegicus [2]): 0.18 mg/kg

SMILES: CN(C(=O)Cc1ccccc1N)[C@H](CN1CCCC1)c1ccccc1
- A50 (Rattus norvegicus [3]): 65 µg
- A50 (Rattus norvegicus [1]): 1.5 mg/kg
- ED50 (Rattus norvegicus [2]): 8.9 mg/kg

SMILES: CN(C(=O)Cc1ccc(Cl)c(Cl)c1N(S(C)(=O)=O)S(C)(=O)=O)[C@H](CN1CCCC1)c1ccccc1
- A50 (Rattus norvegicus [3]): 28 µg

SMILES: CN(C(=O)Cc1cccc([N+](=O)[O-])c1)[C@H](CN1CCCC1)c1ccccc1
- Antagonism (Rattus norvegicus [4]): 95%

SMILES: CN(C(=O)Cc1ccc(N(S(C)(=O)=O)S(C)(=O)=O)cc1)[C@H](CN1CCCC1)c1ccccc1
- Antagonism (Rattus norvegicus [5]): 95%
- Antagonism (Rattus norvegicus [6]): 30%

SMILES: CN(C(=O)Cc1ccccc1N(S(C)(=O)=O)S(C)(=O)=O)[C@H](CN1CCCC1)c1ccccc1
- A50 (Rattus norvegicus [3]): 17 µg
- Antagonism (Rattus norvegicus [6]): 21%

SMILES: CN(C(=O)Cc1cccc(N(S(C)(=O)=O)S(C)(=O)=O)c1)[C@H](CN1CCCC1)c1ccccc1
- Antagonism (Rattus norvegicus [4]): 91%
- Antagonism (Rattus norvegicus [7]): 15%

SMILES: CN(C(=O)Cc1ccc(C(F)(F)F)cc1)[C@H](CN1CCCC1)c1ccccc1
- A50 (Rattus norvegicus [3]): 0.82 µg
- A50 (Rattus norvegicus [1]): 0.009 mg/kg
- ED50 (Rattus norvegicus [2]): 0.12 mg/kg

SMILES: CN(C(=O)Cc1ccc(Cl)c(Cl)c1N)[C@H](CN1CCCC1)c1ccccc1
- A50 (Rattus norvegicus [3]): 7 µg

SMILES: CN(C(=O)Cc1ccccc1[N+](=O)[O-])[C@H](CN1CCCC1)c1ccccc1
- A50 (Rattus norvegicus [3]): 29 µg

SMILES: CN(C(=O)Cc1ccccc1C(F)(F)F)[C@H](CN1CCCC1)c1ccccc1
- Decrease (Rattus norvegicus [8]): 71%
- A50 (Rattus norvegicus [1]): 0.54 mg/kg

SMILES: CN(C(=O)Cc1cccc(N)c1)[C@H](CN1CCCC1)c1ccccc1
- Antagonism (Rattus norvegicus [4]): 58%

SMILES: CN(C(=O)Cc1ccc(N)cc1)[C@H](CN1CCCC1)c1ccccc1
- Antagonism (Rattus norvegicus [4]): 52%

SMILES: CN(C(=O)Cc1ccc(Cl)c(Cl)c1[N+](=O)[O-])[C@H](CN1CCCC1)c1ccccc1
- A50 (Rattus norvegicus [3]): 5.3 µg
- A50 (Rattus norvegicus [1]): 0.24 mg/kg
- ED50 (Rattus norvegicus [2]): 0.97 mg/kg

SMILES: CN(C(=O)Cc1ccc(Cl)c(Cl)c1)[C@H](CN1CCCC1)c1ccccc1 [ICI-199,441]
- A50 (Rattus norvegicus [3]): 0.74 µg
- A50 (Rattus norvegicus [1]): 0.05 mg/kg
- ED50 (Rattus norvegicus [2]): 0.14 mg/kg
